According to ChEMBL document CHEMBL4311948, “Exploring the Natural Piericidins as Anti-Renal Cell Carcinoma Agents Targeting Peroxiredoxin 1” (J Med Chem, 2019):

Experiments:
ACHN [1] = assay: Cytotoxicity against human ACHN cells assessed as reduction in cell viability measured after 72 hrs by CCK8 assay; assay type: functional, cell-based
Outline: (§1)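 Cells were grown in 10% FBS medium: MEM for ACHN, RPMI1640 for OS-RC-2 and 786-O, DMEM for HK-2. They were seeded at 400–800 cells/well in 384-well plates and treated with a range of compound concentrations or solvent control, with sorafenib as positive control. After 72 h, CCK-8 absorbance was read at 450 nm in triplicate, and IC50 was taken from dose-response curves.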

OS-RC-2 = assay: Cytotoxicity against human OS-RC2 cells assessed as reduction in cell viability measured after 72 hrs by CCK8 assay; assay type: functional, cell-based; settings: OS-RC-2, 72 h; outline: as §1
786-0 = assay: Cytotoxicity against human 786-O cells assessed as reduction in cell viability measured after 72 hrs by CCK8 assay; assay type: functional, cell-based; settings: 786-0, 72 h; outline: as §1
HK-2 = assay: Cytotoxicity against human HK2 cells assessed as reduction in cell viability measured after 72 hrs by CCK8 assay; assay type: cell-based; settings: HK-2, 72 h; outline: as §1
ACHN [2] = assay: Cytotoxicity against human ACHN cells harboring shPRDX1 gene assessed as reduction in cell viability measured after 72 hrs by CCK8 assay; assay type: functional, cell-based; settings: Homo sapiens, ACHN, 72 h; read-out: IC50
Outline: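 Transfectants were selected with puromycin (1 μg/mL), and knockdown was confirmed by immunoblot. Viability was read by CCK-8 after 72 h of compound exposure in 384-well plates at 400–800 cells/well in MEM with 10% FBS, and IC50 was taken from dose-response curves.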

Compound: COc1nc(C/C=C(\C)C/C=C/C(C)=C/[C@@H](C)[C@@H](O[C@@H]2O[C@H](CO[C@H]3O[C@H](CO)[C@H](O)[C@H](O)[C@H]3O)[C@@H](O)[C@H](O)[C@H]2O)/C(C)=C/CO)c(C)c(O)c1OC
- IC50 (ACHN [1]): > 100 µM
- IC50 (OS-RC-2): > 100 µM
- IC50 (786-0): > 100 µM
- IC50 (HK-2): > 100 µM

Compound: C/C=C(\C)[C@H](O[C@@H]1O[C@H](CO[C@H]2O[C@H](CO)[C@@H](O)[C@H](O)[C@H]2O)[C@@H](O)[C@H](O)[C@H]1O)[C@H](C)/C=C(C)/C=C/C/C(C)=C/Cc1nc(OC)c(OC)c(O)c1C
- IC50 (ACHN [1]): 21 µM
- IC50 (OS-RC-2): > 100 µM
- IC50 (786-0): > 100 µM
- IC50 (HK-2): > 100 µM

Compound: C/C=C(\C)[C@H](O[C@@H]1O[C@H](CO)[C@@H](O)[C@H](O)[C@H]1O)[C@H](C)/C=C(\C)[C@@H](OC)[C@@H](O)C/C(C)=C/Cc1nc(OC)c(OC)c(O)c1C
- IC50 (ACHN [1]): 2.4 µM
- IC50 (OS-RC-2): > 100 µM
- IC50 (786-0): > 100 µM

Compound: C/C=C(\C)[C@H](O[C@@H]1O[C@H](CO[C@H]2O[C@H](CO)[C@H](O)[C@H](O)[C@H]2O)[C@@H](O)[C@H](O)[C@H]1O)[C@H](C)/C=C(C)/C=C/C/C(C)=C/Cc1nc(OC)c(OC)c(O)c1C
- IC50 (ACHN [1]): 4.5 µM
- IC50 (OS-RC-2): > 100 µM
- IC50 (786-0): > 100 µM
- IC50 (HK-2): > 100 µM
- IC50 (ACHN [2]): 9 µM

Compound: COc1nc(C/C=C(\C)C/C=C/C=C/[C@@H](C)[C@@H](O[C@@H]2O[C@H](CO)[C@@H](O)[C@H](O)[C@H]2O)/C(C)=C/CO)c(C)c(O)c1OC
- IC50 (ACHN [1]): 2.5 µM
- IC50 (OS-RC-2): 79 µM
- IC50 (786-0): 28 µM

Compound: COc1nc(C/C=C(\C)C/C(C)=C/C(C)=C/[C@@H](C)[C@@H](O)[C@]2(C)O[C@H]2C)c(C)c(O)c1OC
- IC50 (ACHN [1]): > 100 µM
- IC50 (OS-RC-2): 22 µM
- IC50 (786-0): > 100 µM
- IC50 (HK-2): > 100 µM
- IC50 (ACHN [2]): > 100 µM

Compound: C/C=C(\C)[C@H](O[C@@H]1O[C@H](CO)[C@@H](O)[C@H](O)[C@H]1O)[C@H](C)/C=C(C)/C=C/C/C(C)=C/Cc1nc(OC)c(OC)c(O[C@@H]2O[C@H](CO)[C@@H](O)[C@H](O)[C@H]2O)c1C
- IC50 (ACHN [1]): 28 µM
- IC50 (OS-RC-2): > 100 µM
- IC50 (786-0): > 100 µM
- IC50 (HK-2): 1.1 µM

Compound: C/C=C(\C)[C@H](O)[C@H](C)/C=C(C)/C=C(\C)C/C(C)=C/Cc1nc(OC)c(OC)c(O)c1C
- IC50 (ACHN [1]): 14 µM
- IC50 (OS-RC-2): 17 µM
- IC50 (786-0): 50 µM
- IC50 (HK-2): 45 µM
- IC50 (ACHN [2]): 68 µM

Compound: COc1nc(C/C=C(\C)C/C=C/C(C)=C/[C@@H](C)[C@@H](O[C@@H]2O[C@H](CO[C@H]3O[C@H](CO)[C@@H](O)[C@H](O)[C@H]3O)[C@@H](O)[C@H](O)[C@H]2O)/C(C)=C/CO)c(C)c(O)c1OC
- IC50 (ACHN [1]): 23 µM
- IC50 (OS-RC-2): > 100 µM
- IC50 (786-0): > 100 µM
- IC50 (HK-2): > 100 µM
- IC50 (ACHN [2]): 58 µM

Compound: C/C=C/[C@H](O)[C@H](C)/C=C(C)/C=C/C/C(C)=C/Cc1nc(OC)c(OC)c(O)c1C
- IC50 (ACHN [1]): 4.1 µM
- IC50 (OS-RC-2): 11 µM
- IC50 (786-0): > 100 µM
- IC50 (ACHN [2]): 11 µM

Compound: COc1nc(C/C=C(\C)C/C=C/C(C)=C/[C@@H](C)[C@@H](O[C@@H]2O[C@H](CO)[C@@H](O)[C@H](O)[C@H]2O)[C@@]2(C)O[C@@H]2C)c(C)c(O)c1OC
- IC50 (ACHN [1]): 2.8 µM
- IC50 (OS-RC-2): 30 µM
- IC50 (786-0): 19 µM

Compound: COc1nc(C/C=C(\C)C[C@H](O)[C@H](OC)/C(C)=C/[C@@H](C)[C@@H](O[C@@H]2O[C@H](CO)[C@@H](O)[C@H](O)[C@H]2O)/C(C)=C/CO)c(C)c(O)c1OC
- IC50 (ACHN [1]): 60 µM
- IC50 (OS-RC-2): > 100 µM
- IC50 (786-0): > 100 µM

Compound: C/C=C(\C)[C@H](O[C@@H]1O[C@H](CO)[C@@H](O)[C@H](O)[C@H]1O)[C@H](C)/C=C(C)/C=C/C/C(C)=C/Cc1nc(OC)cc(O)c1C
- IC50 (ACHN [1]): 3.8 µM
- IC50 (OS-RC-2): 14 µM
- IC50 (786-0): 15 µM

Compound: C/C=C(\C)C(=O)[C@H](C)/C=C(C)/C=C/C/C(C)=C/Cc1nc(OC)c(OC)c(O)c1C
- IC50 (ACHN [1]): > 100 µM
- IC50 (OS-RC-2): 22 µM
- IC50 (786-0): > 100 µM
- IC50 (ACHN [2]): > 100 µM

Compound: C/C=C(\C)[C@H](O[C@@H]1O[C@H](CO)[C@@H](O)[C@H](O)[C@H]1O)[C@H](C)/C=C/C=C/C/C(C)=C/Cc1nc(OC)c(OC)c(O)c1C
- IC50 (ACHN [1]): 0.31 µM
- IC50 (OS-RC-2): 2.6 µM
- IC50 (786-0): 0.99 µM
